Data: ChEMBL document CHEMBL1134576, “Discovery of potent antagonists of leukocyte function-associated antigen-1/intercellular adhesion molecule-1 interaction. 3. Amide (C-ring) structure-activity relationship and improvement of overall properties of arylthio cinnamides” (J Med Chem, 2001)
Values after ≈ are worked out from the molar mass of the structure shown. Values joined by “and” are separate entries in the source; they are usually repeats but may differ in a detail not shown here. Equal entries are not always repeated.

Key:
[1] = biological target: Intercellular adhesion molecule (ICAM-1), Integrin alpha-L/beta-2 (Homo sapiens, UniProt P05107+P20701); experiment: Ability to antagonise the Leukocyte function-associated Antigen-1/ Intracellular Adhesion molecule-1 interaction (LFA-1/ICAM-1); type: functional
Chain of Intercellular adhesion molecule (ICAM-1), Integrin alpha-L/beta-2 (P20701 whole entry): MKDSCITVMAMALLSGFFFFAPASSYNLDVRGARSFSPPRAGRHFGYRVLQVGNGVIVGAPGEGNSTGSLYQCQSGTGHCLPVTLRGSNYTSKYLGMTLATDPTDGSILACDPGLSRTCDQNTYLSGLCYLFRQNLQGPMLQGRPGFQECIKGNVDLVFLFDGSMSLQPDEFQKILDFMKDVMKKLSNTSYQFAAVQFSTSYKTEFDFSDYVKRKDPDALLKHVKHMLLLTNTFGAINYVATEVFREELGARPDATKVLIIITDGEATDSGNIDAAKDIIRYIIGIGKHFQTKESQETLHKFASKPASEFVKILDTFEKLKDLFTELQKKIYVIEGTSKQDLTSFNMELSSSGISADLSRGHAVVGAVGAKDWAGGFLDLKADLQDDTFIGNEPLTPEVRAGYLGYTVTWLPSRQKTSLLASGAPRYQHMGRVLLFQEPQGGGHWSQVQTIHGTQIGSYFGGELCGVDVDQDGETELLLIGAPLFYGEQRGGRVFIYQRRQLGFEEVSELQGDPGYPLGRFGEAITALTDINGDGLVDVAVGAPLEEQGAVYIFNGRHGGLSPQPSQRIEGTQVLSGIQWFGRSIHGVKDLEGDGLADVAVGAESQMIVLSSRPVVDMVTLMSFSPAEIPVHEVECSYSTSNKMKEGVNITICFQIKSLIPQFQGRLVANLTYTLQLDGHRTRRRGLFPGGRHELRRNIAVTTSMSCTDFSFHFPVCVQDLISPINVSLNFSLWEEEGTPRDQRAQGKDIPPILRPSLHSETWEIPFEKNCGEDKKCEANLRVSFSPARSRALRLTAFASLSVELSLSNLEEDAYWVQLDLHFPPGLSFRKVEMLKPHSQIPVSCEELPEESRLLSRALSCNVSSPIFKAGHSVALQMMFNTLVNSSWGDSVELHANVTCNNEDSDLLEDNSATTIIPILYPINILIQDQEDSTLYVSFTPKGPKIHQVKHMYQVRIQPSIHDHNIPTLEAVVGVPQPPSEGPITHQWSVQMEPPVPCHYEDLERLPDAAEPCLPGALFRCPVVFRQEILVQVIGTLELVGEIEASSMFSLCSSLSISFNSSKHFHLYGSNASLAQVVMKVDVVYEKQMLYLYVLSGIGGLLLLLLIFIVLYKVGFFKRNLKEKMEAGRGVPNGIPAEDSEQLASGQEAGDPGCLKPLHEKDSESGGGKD
Chain of Intercellular adhesion molecule (ICAM-1), Integrin alpha-L/beta-2 (P05362 whole entry, further chain): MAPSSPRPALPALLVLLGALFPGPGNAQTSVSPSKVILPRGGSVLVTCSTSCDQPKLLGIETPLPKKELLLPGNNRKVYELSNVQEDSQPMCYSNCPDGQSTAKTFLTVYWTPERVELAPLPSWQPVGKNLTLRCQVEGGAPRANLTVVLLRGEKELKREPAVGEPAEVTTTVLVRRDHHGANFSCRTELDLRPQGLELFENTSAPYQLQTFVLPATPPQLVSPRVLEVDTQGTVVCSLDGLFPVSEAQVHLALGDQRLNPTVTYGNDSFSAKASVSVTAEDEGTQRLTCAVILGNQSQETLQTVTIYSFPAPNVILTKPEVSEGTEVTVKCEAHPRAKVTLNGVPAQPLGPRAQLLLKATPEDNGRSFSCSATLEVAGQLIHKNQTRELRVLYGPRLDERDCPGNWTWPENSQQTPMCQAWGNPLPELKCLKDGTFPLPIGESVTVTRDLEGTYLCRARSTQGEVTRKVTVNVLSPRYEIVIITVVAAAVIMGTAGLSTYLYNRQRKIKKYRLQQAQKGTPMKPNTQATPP
Chain of Intercellular adhesion molecule (ICAM-1), Integrin alpha-L/beta-2 (P05107 whole entry): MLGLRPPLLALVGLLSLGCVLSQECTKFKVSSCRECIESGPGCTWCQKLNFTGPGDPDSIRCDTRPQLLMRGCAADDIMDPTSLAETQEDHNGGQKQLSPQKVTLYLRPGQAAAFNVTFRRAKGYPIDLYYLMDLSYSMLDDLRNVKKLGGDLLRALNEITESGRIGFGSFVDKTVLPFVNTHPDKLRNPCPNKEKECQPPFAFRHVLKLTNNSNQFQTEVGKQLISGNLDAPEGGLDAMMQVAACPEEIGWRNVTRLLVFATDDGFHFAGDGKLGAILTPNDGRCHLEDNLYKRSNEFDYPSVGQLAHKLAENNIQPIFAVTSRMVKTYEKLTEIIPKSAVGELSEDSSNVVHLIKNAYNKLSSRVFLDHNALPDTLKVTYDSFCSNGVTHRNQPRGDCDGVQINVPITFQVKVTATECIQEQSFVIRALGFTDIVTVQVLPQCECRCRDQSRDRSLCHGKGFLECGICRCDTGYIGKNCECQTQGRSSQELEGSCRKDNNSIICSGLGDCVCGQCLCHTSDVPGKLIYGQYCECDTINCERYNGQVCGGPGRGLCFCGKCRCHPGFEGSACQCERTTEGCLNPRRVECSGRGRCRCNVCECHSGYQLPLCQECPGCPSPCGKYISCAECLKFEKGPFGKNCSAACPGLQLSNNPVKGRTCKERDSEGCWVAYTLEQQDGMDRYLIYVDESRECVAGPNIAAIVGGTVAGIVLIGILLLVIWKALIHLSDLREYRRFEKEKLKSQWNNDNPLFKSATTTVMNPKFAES

[2] = test system: JY; experiment: Inhibition of JY8 cell adhesion process (The assay was run with 1% fetal bovine serum); type: functional, cell-based; settings: Homo sapiens, JY-8
Summary of the method: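 JY-8 cells […] in the presence of 1% fetal bovine serum. Six concentrations from 6.4 × 10^-9 to 2 × 10^-5 were run in duplicate. IC50 is the mean of repeat measurements, with the range given.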

[3] = Oral bioavailability in rat; type: ADME, organism-based; settings: in vivo
Summary of the method: (§1)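 Rats (n = 4/group) received 5 mg/kg either iv as a slow jugular bolus or po by gavage. The terminal-phase rate constant gave t1/2 and AUC extrapolated to infinity. F compares oral with iv AUC.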

[4] = Half life period after iv dose in rat; type: ADME, organism-based; settings: in vivo; summary of the method: as §1
[5] = test system: Rattus norvegicus; experiment: Cmax value after po dose in rat; type: ADME, organism-based; parameters: route oral; settings: in vivo; summary of the method: as §1
[6] = Water solubility
[7] = Clearance after iv dose in rat; settings: in vivo
[8] = Mean residence time after po dose in rat; type: ADME, organism-based; settings: in vivo; summary of the method: as §1
[9] = test system: Rattus norvegicus; experiment: Half life period after intravenous dose in rat; type: ADME, organism-based; settings: in vivo; summary of the method: as §1
[10] = test system: Rattus norvegicus; experiment: heart rate in a rat model of ischemia immediately prior to the occlusion at 50 mg/kg dose; type: functional
[11] = test system: Rattus norvegicus; experiment: heart rate in a rat model of reperfusion after 5 min at 50 mg/kg dose; type: functional
[12] = test system: Rattus norvegicus; experiment: heart rate in a rat model of reperfusion after 60 min at 50 mg/kg dose; type: functional
[13] = test system: Rattus norvegicus; experiment: heart rate pressure in a rat model of reperfusion after 120 min at 3 mg/kg dose; type: functional
[14] = test system: Rattus norvegicus; experiment: heart rate pressure in a rat model of reperfusion after 180 min at 3 mg/kg dose; type: functional
[15] = test system: Rattus norvegicus; experiment: heart rate pressure in a rat model of reperfusion after 5 min at 3 mg/kg dose; type: functional
[16] = test system: Rattus norvegicus; experiment: heart rate pressure in a rat model of reperfusion after 60 min at 3 mg/kg dose; type: functional
[17] = test system: Rattus norvegicus; experiment: heart rate in a rat model of ischemia after 15 min at 3 mg/kg dose; type: functional
[18] = test system: Rattus norvegicus; experiment: heart rate in a rat model of ischemia after 15 min at 50 mg/kg dose; type: functional
[19] = test system: Rattus norvegicus; experiment: heart rate in a rat model of ischemia immediately prior to the occlusion at 3 mg/kg dose; type: functional
[20] = test system: Rattus norvegicus; experiment: mean arterial pressure in a rat model of ischemia after 15 min at 3 mg/kg dose; type: functional, Artery
[21] = test system: Rattus norvegicus; experiment: mean arterial pressure in a rat model of ischemia after 15 min at 50 mg/kg dose; type: functional, Artery
[22] = test system: Rattus norvegicus; experiment: mean arterial pressure in a rat model of ischemia immediately prior to the occlusion at 3 mg/kg dose; type: functional, Artery
[23] = test system: Rattus norvegicus; experiment: mean arterial pressure in a rat model of ischemia immediately prior to the occlusion at 50 mg/kg dose; type: functional, Artery
[24] = test system: Rattus norvegicus; experiment: mean arterial pressure in a rat model of reperfusion after 120 min at 3 mg/kg dose; type: functional, Artery
[25] = test system: Rattus norvegicus; experiment: mean arterial pressure in a rat model of reperfusion after 120 min at 50 mg/kg dose; type: functional, Artery
[26] = test system: Rattus norvegicus; experiment: mean arterial pressure in a rat model of reperfusion after 180 min at 3 mg/kg dose; type: functional, Artery
[27] = test system: Rattus norvegicus; experiment: mean arterial pressure in a rat model of reperfusion after 180 min at 50 mg/kg dose; type: functional, Artery
[28] = test system: Rattus norvegicus; experiment: mean arterial pressure in a rat model of reperfusion after 5 min at 3 mg/kg dose; type: functional, Artery
[29] = test system: Rattus norvegicus; experiment: mean arterial pressure in a rat model of reperfusion after 5 min at 50 mg/kg dose; type: functional, Artery
[30] = test system: Rattus norvegicus; experiment: mean arterial pressure in a rat model of reperfusion after 60 min at 3 mg/kg dose; type: functional, Artery
[31] = test system: Rattus norvegicus; experiment: mean arterial pressure in a rat model of reperfusion after 60 min at 50 mg/kg dose; type: functional, Artery
[32] = test system: Rattus norvegicus; experiment: rate pressure product in a rat model of ischemia immediately prior to the occlusion at 50 mg/kg dose; type: functional
[33] = test system: Rattus norvegicus; experiment: rate pressure product in a rat model of reperfusion after 120 min at 3 mg/kg dose; type: functional
[34] = test system: Rattus norvegicus; experiment: rate pressure product in a rat model of reperfusion after 120 min at 50 mg/kg dose; type: functional
[35] = test system: Rattus norvegicus; experiment: rate pressure product in a rat model of reperfusion after 180 min at 3 mg/kg dose; type: functional
[36] = test system: Rattus norvegicus; experiment: rate pressure product in a rat model of reperfusion after 180 min at 50 mg/kg dose; type: functional
[37] = test system: Rattus norvegicus; experiment: rate pressure product in a rat model of reperfusion after 5 min at 3 mg/kg dose; type: functional
[38] = test system: Rattus norvegicus; experiment: rate pressure product in a rat model of reperfusion after 5 min at 50 mg/kg dose; type: functional
[39] = test system: Rattus norvegicus; experiment: rate pressure product in a rat model of reperfusion after 60 min at 3 mg/kg dose; type: functional
[40] = test system: Rattus norvegicus; experiment: rate pressure product in a rat model of reperfusion after 60 min at 50 mg/kg dose; type: functional
[41] = test system: Rattus norvegicus; experiment: rate pressure product in a rat model of ischemia after 15 min at 3 mg/kg dose; type: functional
[42] = test system: Rattus norvegicus; experiment: rate pressure product in a rat model of ischemia after 15 min at 50 mg/kg dose; type: functional
[43] = test system: Rattus norvegicus; experiment: rate pressure product in a rat model of ischemia immediately prior to the occlusion at 3 mg/kg dose; type: functional
[44] = test system: Canis familiaris; experiment: Cmax value after po dose in dog; settings: in vivo
[45] = Clearance after intravenous dose in rat; settings: in vivo, CL
[46] = test system: Rattus norvegicus; experiment: Clearance after intravenous dose in rat; settings: in vivo
[47] = test system: Canis familiaris; experiment: Mean residence time after po dose in dog; settings: in vivo
[48] = test system: Rattus norvegicus; experiment: heart rate in a rat model of reperfusion after 120 min at 50 mg/kg dose
[49] = test system: Rattus norvegicus; experiment: heart rate in a rat model of reperfusion after 180 min at 50 mg/kg dose

Question: For `CC(C)c1ccccc1Sc1ccc(/C=C/C(=O)N2CCNC(C(=O)N(C)C)C2)cc1[N+](=O)[O-]` (stereo not drawn), which IC50 [1] is on record?
Answer: 75 nM

Question: Which IC50 [2] does the source give for `COC(=O)C1CN(C(=O)/C=C/c2ccc(Sc3ccccc3C(C)C)c([N+](=O)[O-])c2)CCN1C` (stereo not drawn) here?
Answer: 110 nM

Question: What about the IC50 [1] of the same molecule?
Answer: 45 nM

Question: What does the source list for `COC(=O)C1CN(C(=O)/C=C/c2ccc(Sc3ccccc3C(C)C)c([N+](=O)[O-])c2)CCN1` (stereo not drawn)?
Answer: IC50 [2]: 98 nM; IC50 [1]: 60 nM

Question: With `CC(C)c1ccccc1Sc1ccc(/C=C/C(=O)N2CC=CC2C(=O)O)cc1C(F)(F)F` (stereo not drawn) as the molecule, how does the IC50 [1] read?
Answer: 130 nM

Question: Which IC50 [1] does the source give for `CC(C)c1ccccc1Sc1ccc(/C=C/C(=O)N2CCN(C)CC2)cc1[N+](=O)[O-]` here?
Answer: 130 nM

Question: Which IC50 [1] does the source give for `CC(=O)N1CCN(C(=O)/C=C/c2ccc(Sc3ccccc3C(C)C)c([N+](=O)[O-])c2)CC1C(=O)O` (stereo not drawn) here?
Answer: 680 nM

Question: With `CC(C)c1ccccc1Sc1ccc(/C=C/C(=O)N2CCNC(CO)C2)cc1[N+](=O)[O-]` (stereo not drawn) as the molecule, how does the bioavailability [3] read?
Answer: 0%

Question: What about the half-life [4] of the same molecule?
Answer: 1.9 h

Question: And the Cmax [5]?
Answer: 0 ug m l-1

Question: And the IC50 [1]?
Answer: 280 nM

Question: And the Solubility [6]?
Answer: 5 µg/mL (≈ 11.3 µM)

Question: And the clearance [7]?
Answer: 53.3 mL/min/kg

Question: Which results are given for `O=C(O)C1CCCN(C(=O)/C=C/c2ccc(Sc3ccc4c(c3)OCCO4)c(C(F)(F)F)c2)C1` (stereo not drawn)?
Answer: F [3]: 29% and 55%; MRT [8]: 5 h; T1/2 [9]: 2.3 h and 5.7 h; Cmax [5]: 1.5 ug m l-1; IC50 [2]: 140 nM; IC50 [1]: 25 nM; HR [10]: 419 beats min-1; HR [11]: 382 beats min-1; HR [12]: 396 beats min-1; HR [13]: 371 beats min-1; HR [14]: 376 beats min-1; HR [15]: 379 beats min-1; HR [16]: 382 beats min-1; HR [17]: 391 beats min-1; HR [18]: 400 beats min-1; HR [19]: 393 beats min-1; MAP [20]: 107 mmHg; MAP [21]: 105 mmHg; MAP [22]: 118 mmHg; MAP [23]: 128 mmHg; MAP [24]: 85 mmHg; MAP [25]: 96 mmHg; MAP [26]: 95 mmHg; MAP [27]: 80 mmHg; MAP [28]: 98 mmHg; MAP [29]: 105 mmHg; MAP [30]: 99 mmHg; MAP [31]: 118 mmHg; RPP [32]: 54000 mmHg beats min-1; RPP [33]: 31800 mmHg beats min-1; RPP [34]: 38100 mmHg beats min-1; RPP [35]: 35100 mmHg beats min-1; RPP [36]: 32000 mmHg beats min-1; RPP [37]: 37500 mmHg beats min-1; RPP [38]: 40200 mmHg beats min-1; RPP [39]: 38100 mmHg beats min-1; RPP [40]: 46700 mmHg beats min-1; RPP [41]: 41800 mmHg beats min-1; RPP [42]: 42700 mmHg beats min-1; RPP [43]: 46400 mmHg beats min-1; Cmax [44]: 3700 ng/mL; clearance [45]: 4.83 mL/min/kg; clearance [46]: 5.67 mL/min/kg; MRT [47]: 5.7 h; HR [48]: 397 beats min-1; HR [49]: 399 beats min-1

Question: Which IC50 [2] does the source give for `CC(C)c1ccccc1Sc1ccc(/C=C/C(=O)N2CCOC(c3nnn[nH]3)C2)cc1[N+](=O)[O-]` (stereo not drawn) here?
Answer: 2 nM

Question: What about the IC50 [1] of the same molecule?
Answer: 20 nM

Question: Which IC50 [1] does the source give for `COC(=O)C1CNCCN1C(=O)/C=C/c1ccc(Sc2ccccc2C(C)C)c([N+](=O)[O-])c1` (stereo not drawn) here?
Answer: 340 nM
